# FGF22 binding = binders of recombinant human FGF22 by thermal shift | Q9HCT0 | SYPRO orange fluorescence; percent of sucrose octasulfate shift, DMSO zero | activity (Tm shift, normalised), % at 9.99 µM | hit rate 1.5% among 340,000;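 active means mean Tm shift, scaled 0 neutral to 100 positive control, at about 1.3% or above, every replicate too, limit read from the data; inconclusive means no clear call, values can overlap the other calls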
# Target sequence (Q9HCT0 whole entry, looked up): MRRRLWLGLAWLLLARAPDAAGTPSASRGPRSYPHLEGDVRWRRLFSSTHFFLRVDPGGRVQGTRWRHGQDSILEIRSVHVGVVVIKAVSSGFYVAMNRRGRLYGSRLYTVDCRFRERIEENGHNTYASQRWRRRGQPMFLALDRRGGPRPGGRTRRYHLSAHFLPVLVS
# F508del corr = correctors of CFTR F508del function in bronchial epithelial cells; CFBE cells, YFP halide quenching; stimulated with forskolin plus potentiator P3; % fluorescence drop versus neutral controls; activity (quench increase), % at 7.58 µM; hit rate 0.36% among 350,000; AID 720511;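 active means mean added fluorescence quench of at least 8% versus neutral control, with both replicates also reaching 8%; inconclusive means only one of the mean or replicate conditions met; inactive means mean below 8% and not both replicates reaching 8%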;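 further: cells transiently co-express mutant CFTR-F508del with the halide-sensitive YFP; corrector assay measuring rescue of mutant channel to the surface after 24 h compound exposure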
# dFosB act = activators of mouse delta FosB homodimer | P13346 | purified delta FosB, TAMRA-CDK5 oligo fluorescence polarization; percent of positive-control signal above neutral wells | activation, % at 25 µM | hit rate 0.99% among 340,000 | AID 493131;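 active means mean activation above about 17%, with every replicate also reaching it, limit read from the data, passing the limit was not always enough; inconclusive means only one of the two conditions met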
# Target sequence (P13346 whole entry, looked up): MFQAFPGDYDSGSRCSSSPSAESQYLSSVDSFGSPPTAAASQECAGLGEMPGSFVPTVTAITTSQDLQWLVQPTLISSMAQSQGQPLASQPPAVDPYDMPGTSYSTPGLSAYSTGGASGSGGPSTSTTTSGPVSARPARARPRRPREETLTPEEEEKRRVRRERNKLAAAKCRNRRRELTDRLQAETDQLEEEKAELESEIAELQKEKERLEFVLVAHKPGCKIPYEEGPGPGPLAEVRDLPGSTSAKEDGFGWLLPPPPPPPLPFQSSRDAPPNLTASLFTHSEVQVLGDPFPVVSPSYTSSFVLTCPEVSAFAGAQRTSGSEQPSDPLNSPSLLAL
# S100A4 inh HTS = blocks human S100A4 binding to myosin IIA peptide; inhibition, % at 10.7 µM; hit rate 0.14% among 360,000; S100A4/TAMRA-MyoIIA peptide fluorescence polarization; P26447;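 active means mean inhibition of at least 70% across replicates, with every replicate also reaching that level; inconclusive means mean inhibition reaches 70% but some replicates fall short; inactive means mean inhibition below 70%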
#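 incubation = readout 5 min after mixing, signal stable up to 60 min | system = S100A4 monomer protein | buffer or medium = HEPES pH 7.2 with CaCl2, KCl, NaCl, DTT, Triton | benchmarks = neutral control DMSO, positive control TFP | also added = fluorescent myosin IIA peptide, 5 nM | compound dosing = one concentration per compound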
# Starred values were filed as active, the others as inactive; ? = inconclusive; · = no result given. Sampled rows, rich in hits. Any-hit rate of the full collection: about 2.2%.
SMILES,FGF22 binding,F508del corr,dFosB act,S100A4 inh HTS
OC[C@H]1[C@@H](c2ccc(/C=C/c3ccccc3)cc2)[C@@H]2CN(Cc3cccnc3)CCCCN12,·,1,·,·
COc1cc(/C=C2\C(=O)ON=C2c2ccccc2)cc(Cl)c1O,·,4,18*,3
N#C/C(=N\Nc1cc(Cl)cc(Cl)c1)c1nnc2n1CCCCC2,43*,1,-32,-5
COC(=O)c1sc(NC(=O)C2c3ccccc3Oc3ccccc32)c(C(=O)OC)c1C,·,·,-3,·
CC(C)(C)c1ccc(C(=O)c2c[nH]c(C(=O)NCCCN3CCOCC3)c2)cc1,·,·,-7,·
CCCCN(C)CC(O)Cn1cc(/C=C/C(=O)c2ccc(C)cc2)c2ccccc21 (configuration not stated),0,-2,26*,3
COc1ccc(NC(=O)Nc2ccc3c(c2)C(=O)N([C@H](C)CO)C[C@H](C)[C@H](CN(C)Cc2ccc(C(F)(F)F)cc2)OCCCC[C@H](C)O3)cc1,-1,0,·,157*
C[C@@H]1CCCCO[C@@H](CN(C)C(=O)Nc2ccc3c(c2)OCO3)[C@H](C)CN([C@@H](C)CO)C(=O)c2cc(NC(=O)CCCN(C)C)ccc2O1,0,1,·,26
COc1ccc(CNc2ncnc3cc(Cl)ccc23)cc1OC,43*,-3,-2,-5
COc1ccc(NC(=O)N/C=C/c2ccco2)cc1,43*,-2,-4,-3
O=C(NCc1cccnc1)Nc1ccc2c(c1)OCO2,43*,5,5,5
CN(C)C(=O)[C@H]1[C@H](CO)[C@H]2Cn3c(ccc(C4=CCCCC4)c3=O)[C@@H]1N2Cc1cccnc1,·,-1,·,7
COc1ccc(/C=N/NC(=O)c2cccc([N+](=O)[O-])c2)cc1O,0,-2,-7,-5
C[C@H](CO)N1C[C@H](C)[C@@H](CN(C)C(=O)Nc2ccc(F)cc2)OCCCC[C@H](C)Oc2ccc(NS(=O)(=O)c3ccccc3)cc2C1=O,-1,-1,·,-6
C=CCc1c(C)nc(-c2ccccc2)nc1N/N=C/c1ccncc1,43*,-2,-14,4
CC(C)NC(=O)N(C)C[C@H]1OCCCC[C@@H](C)Oc2ccc(NS(=O)(=O)c3ccc(F)cc3)cc2C(=O)N([C@@H](C)CO)C[C@H]1C,0,2,·,-13
O=[N+]([O-])c1cccc(COc2cccc(CN3CCCC3)c2)c1,0,5,1,-1
COc1ccccc1C#Cc1ccc2c(c1)O[C@@H](CN(C)Cc1cccnc1)[C@H](C)CN([C@@H](C)CO)S2(=O)=O,0,9.5*,·,4
CCN(C(=O)CSc1nnc(NCc2ccccc2)s1)C1CCS(=O)(=O)C1 (configuration not stated),43*,-2,-4,-6
Cc1ccnc(N2CCC(C(=O)NNC(=O)COc3cccc4ccccc34)CC2)n1,43*,0,0,-2
COc1cccc(N=Nc2ccc3ccccc3c2O)c1,0,0,-55,122*
COc1cccc(S(=O)(=O)N2CC[C@@H]3[C@@H](CO)Nc4ccc(C#Cc5ccccc5)cc4[C@@H]32)c1,0,-1,·,103*
Cc1cc(C)c(O)c(-c2cc(C(=O)Nc3ccc(S(=O)(=O)N4CCOCC4)cc3)[nH]n2)c1,·,·,23*,·
C[C@@H]1CN([C@@H](C)CO)C(=O)Cc2cc(NC(=O)Nc3ccc4c(c3)OCO4)ccc2O[C@H]1CN(C)C,0,0,·,-4
CC(C)NC(=O)Nc1ccc2c(c1)C(=O)N([C@@H](C)CO)C[C@H](C)[C@@H](CN(C)Cc1ccncc1)OCCCC[C@H](C)O2,0,3,·,-3
SMILES,FGF22 binding,F508del corr,dFosB act,S100A4 inh HTS
Cc1noc(C)c1NC(=O)N(C)C[C@@H]1OCCCC[C@@H](C)Oc2ccc(NC(=O)Cc3ccccc3)cc2C(=O)N([C@H](C)CO)C[C@H]1C,0,2,·,1
COc1cccc(Nc2nc(-c3sc(NC(=O)c4ccccc4)nc3C)cs2)c1,0,9.1*,3,-5
CO[C@@H]1CN(C)C(=O)c2ccc(NC(=O)C3CCC3)cc2OC[C@H](C)N(C)C[C@H]1C,0,0,·,2
O=C(c1ccc(Cl)cc1[N+](=O)[O-])N1CCc2ccccc2C1,43*,0,0,5
CCCC(=O)Nc1ccc2c(c1)COC2=O,0,1,0,0
COc1cc(-c2noc(C)c2C#Cc2ccccn2)cc(OC)c1OC,0,10*,-2,-5
O=C(CN(C(=O)c1csnn1)c1cccc(F)c1)NCc1ccc2c(c1)OCO2,43*,0,-2,0
O=C(N[C@@H]1CC[C@H](CC(=O)N2CCC(Cc3ccccc3)CC2)O[C@H]1CO)c1cnccn1,0,-1,·,-1
O=C(NC(=S)Nc1ccc(CN2CCCCC2)cc1)c1ccco1,43*,-1,-3,2
Cc1noc(C)c1S(=O)(=O)Nc1ccc2c(c1)C(=O)N([C@H](C)CO)C[C@@H](C)[C@H](CN(C)C(=O)c1ccccc1)OCCCC[C@@H](C)O2,·,1,·,2
Clc1ccc(/C=N/Nc2ccccn2)cc1,0,0,-4,-5
N#C/C(=N\Nc1ccc(Cl)cc1)C(N)=S,0,?,-5,-4
C[C@H](CO)N1C[C@H](C)[C@@H](CN(C)CC2CC2)Oc2c(NC(=O)C3CCCCC3)cccc2C1=O,0,0,·,-6
c1ccc([C@H]2CN3C(=N2)Sc2ccccc23)cc1,45*,4,1,4
CN(C)/C=C/C(=O)c1ccc(Cl)s1,45*,-2,-7,1
Cc1ccccc1NC(=O)/C=C/c1cccs1,43*,-3,-3,-1
CCc1ccc(NC(=O)CCCOc2cc(=O)n(C)c3ccccc23)cc1,0,0,·,2
Cc1ccccc1-c1cnc2c(c1)C(=O)N([C@@H](C)CO)C[C@@H](C)[C@H](CN(C)Cc1cncnc1)O2,0,1,·,-1
COc1ccccc1/C=N/NC(=O)c1cc2c(OC)c(OC)ccc2[nH]1,0,9.3*,-5,0
O=C(C[C@@H]1CC[C@H](NC(=O)Nc2cccc(F)c2)[C@@H](CO)O1)NCC1CCCCC1,0,-1,·,2
COc1ccc(O)c(/C=N/NC(=O)c2c(C)nnn2-c2nonc2N)c1,1,7,47*,-5
COc1ccc(-c2ccc(-c3nnn(CC(C)=O)n3)cc2)cc1,·,·,-2,·
Cc1noc(NC(=O)c2ccccc2Cl)c1C#N,·,·,2,·
COc1ccc(N(CC(=O)N2CCc3ccccc32)S(=O)(=O)c2c(C)nn(C)c2C)cc1,0,2,-13,3

# Screening data: PubChem BioAssay, Broad Institute
